Assay results gathered from unrelated publications.
Effect on: enzyme activity
Action: inhibitor
SRC: Proto-oncogene tyrosine-protein kinase Src (SRC, Homo sapiens, UniProt P12931)

| Compound | target | assay | setting | remaining activity |
| --- | --- | --- | --- | --- |
| Cc1ccc(NC(=O)c2ccc(C)c(C(F)(F)F)c2)cc1C#Cc1nn(C2CCC(O)CC2)c2ncnc(N)c12 (stereo not drawn) | SRC | – | 10 µM | 0% |
| CC(C)(O)[C@H]1CC[C@H](Nc2ccc3ncc(-c4cccc(C(F)(F)F)c4)n3n2)CC1 | SRC | – | 1 µM | 27.9% |
| Cc1[nH]c(/C=C2\C(=O)Nc3ccc(F)cc32)c(C)c1C(=O)N[C@H]1CCN(C(=O)N(C)C)C1 | SRC | – | 0.1 µM | 109% |
| Oc1cccc(-c2nc(N3CCOCC3)c3oc4ncccc4c3n2)c1 | SRC | – | 10 µM | 99% |
| O=C(Nc1cnn(-c2csc(C(=O)NC3COC3)c2)c1)Nc1c(F)cccc1Cl | SRC | – | 5 µM | 98.4% |
| Nc1nc(NC2CCCCC2)sc1C(=O)c1ccccc1 | SRC | – | 10 µM | 99% |
| COc1cc(Nc2cnc(C#N)c(O[C@H](C)CN(C)C)n2)ncc1-c1cnn(C)c1 | SRC | radiometric | 10 µM | 72% |
| Cn1c(=O)n(-c2ccc(C(C)(C)C#N)cc2)c2c3cc(-c4cnc5ccccc5c4)ccc3ncc21 | SRC | – | 10 µM | 121% |
| CC(C)(C)c1nc(-c2cccc(NS(=O)(=O)c3c(F)cccc3F)c2F)c(-c2ccnc(N)n2)s1 | SRC | radiometric | 1 µM | 68% |
| Cc1cnc(NC2CCOCC2)nc1-n1cnc(C(=O)NC(CN)c2cc(F)cc(Cl)c2)c1 (stereo not drawn) | Proto-oncogene tyrosine-protein kinase Src (SRC, Homo sapiens, UniProt P12931, T341M) | radiometric | 1 µM | 103% |
| CCN(CC)c1ccc(C2=NNC(=O)CC2C)cc1[N+](=O)[O-] (stereo not drawn) | SRC | – | 10 µM | 94% |
| O=C(Nc1cnn(-c2csc(C(=O)NC3COC3)c2)c1)Nc1ccccc1Cl | SRC | – | 5 µM | 91.1% |
